# Sampled rows, rich in hits. Any-hit rate of the full collection: about 4.1%.
# KCC2 mod – KCC2 cotransporter modulators, thallium flux, primary screen, cell-based, HEK293 KCC2, FluoZin-2 fluorescence, MLSMR; 190,000 tested, 2.2% active; KCC2 cells, thallium flux FluoZin-2 fluorescence; B-score of Tl+ flux slope (higher = more flux/activation; lower = inhibition) at 10 µM;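 active = thallium flux slope and its plate-corrected score both differing from the plate sample mean at a set confidence after two filtering rounds, in either direction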;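 also: slope of fluorescence scaled to starting intensity during 10 to 20 s after thallium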
# hERG protect – hERG rescue from dofetilide block, primary screen, cell-based, CHO-hERG, FluxOR thallium flux, dofetilide IC70. Voltage-gated inwardly rectifying potassium channel KCNH2 (Homo sapiens), Q12809. dofetilide IC70 present. activation (rescue from dofetilide block), less the hit threshold, % at 10 µM. 310,000 tested, 0.51% active;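 active = activation above the mean of controls blocked by dofetilide plus 5 SD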;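 also: thallium influx through hERG after potassium depolarization seen as dye fluorescence rise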
# KCNK3 block – human KCNK3 channel inhibitors, primary screen, CHO cells, FluxOR thallium flux, B-score; Potassium channel subfamily K member 3 (Homo sapiens), O14649; FluxOR fluorescence; hits give low values; B-score at 10 µM; 340,000 tested, 0.84% active; AID 602410, 2012;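 active = B-score under library mean minus 4 SD, starting fluorescence ratio at most library mean plus 5 SD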;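 also: more negative B-score means stronger inhibition of thallium flux through KCNK3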
# KCNQ1 pot – potentiators or activators of KCNQ1 channel, primary screen, cell-based, thallium flux, high-throughput; B-score at 10 µM; 310,000 tested, 0.35% active; CHO-K1 KCNQ1, thallium flux FluxOR fluorescence; hits give high values;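 active = fluorescence ratio B-score, a plate-corrected score, at least three library SD, with initial intensity B-score within 5 SD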
#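 assay system = KCNQ1-transfected CHO-K1 cells | medium = assay buffer with matched DMSO | probe or stimulus = depolarizing K+/Tl+ stimulus, K2SO4 and Tl2SO4 each 12.5 mM in 5x stock | dosing = single dose | incubation = dye 90 min, compound 20 min, room temperature | detection = kinetic FluxOR fluorescence, 10 s baseline plus 110 s post-stimulus | evaluation = ratio B score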
# KCNK9 inh – KCNK9 potassium channel inhibitors, primary screen, HEK293 cells, thallium flux; Potassium channel subfamily K member 9 (Homo sapiens), Q9NPC2; FluxOR thallium flux fluorescence; hits give low values; 310,000 tested, 1.2% active; AID 488922, 2010; B-score at 10 µM;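 active = ratio B-score over 3 SD below the library mean, with starting fluorescence within 5 SD of its mean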;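 also: negative B-score means less thallium flux so channel inhibition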
# KCNQ1 inh – inhibitors of human KCNQ1 channel, primary screen, cell-based, thallium flux, high-throughput; Potassium voltage-gated channel subfamily KQT member 1 (Homo sapiens), P51787; CHO-K1 KCNQ1, FluxOR thallium flux fluorescence; hits give high values; B-score at 10 µM; 310,000 tested, 1.3% active;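 active = compounds whose thallium flux B-score, printed positive for inhibition, exceeds three library SD while starting fluorescence stays within three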;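 also: channel opened by potassium depolarization with thallium stimulus after 20 min compound exposure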
# KCNK9 inh conf – KCNK9 potassium channel inhibitors, confirmation, HEK293 cells, thallium flux, duplicate; FluxOR thallium flux fluorescence; 4,900 tested, 43% active; AID 492992, 2010; shares compounds with KCNK9 inh; inhibition, % at 10 µM;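 active = thallium signal inhibited by more than 5 SD of the compound-free buffer control wells, on both duplicate plates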;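 also: 0% = assay buffer control wells without compound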
# Kir21 sel – mouse Kir2.1 channel inhibition, confirmation, selectivity assay for KCNK9 modulator project, cell-based, HEK293, thallium flux. shares compounds with KCNK9 inh. 4,900 tested, 4% active. inhibition, % at 10 µM. Kir2.1 cells, FluxOR thallium flux fluorescence. AID 492993, 2010;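 active = thallium signal drop more than 5 SD beyond the mean of the no-compound control wells, seen in both duplicate plates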;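 also: signal is fluorescence rise after thallium addition divided by baseline fluorescence; plate controls were assay buffer only for no effect and full block by chlorpromazine control for full effect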
# HEK293 Tl ctr – thallium flux in non-induced HEK293 cells, confirmation, counter-screen for KCNK9 inhibitor project, cell-based, second counter screen, non-induced KCNK9-HEK293. shares compounds with KCNK9 inh. FluxOR thallium flux. inhibition, % at 10 µM. 4,900 tested, 40% active. AID 492997, 2010;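 active = thallium signal drop beyond 5 SD of the untreated control mean, on both duplicate plates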;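 also: plate controls were buffer only IC0 wells for no effect and SID17386958 at its maximal inhibitory level for full effect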
# * marks the source's active call; other numbers are inactive results; i = inactive; · = no result shown.
SMILES,KCC2 mod,hERG protect,KCNK3 block,KCNQ1 pot,KCNK9 inh,KCNQ1 inh,KCNK9 inh conf,Kir21 sel,HEK293 Tl ctr
CC1CCCC(C)N1/N=C/c1cc(Br)cc(Br)c1O (centres undefined),0.58,-9,i,i,i,i,·,·,·
N#C/C(=C/c1ccc(CNC(=O)C(=O)Nc2cc(Cl)cc(Cl)c2)o1)C(=O)NCc1cccnc1,-0.027,-8,i,i,-10*,i,i,i,i
CCN(CC)CCC(O)(c1ccc2c(c1)OCO2)c1cc(OC)c(OC)c(OC)c1 (centres undefined),·,·,i,·,·,·,·,·,·
CCOc1cc(CNc2ccc(Br)cc2)cc(Br)c1OCC(=O)NC(C)(C)C,1.6,2,i,i,-9.2*,i,47%*,i,40%*
CCOc1ccccc1NC(=O)c1cccc(NC(=O)C2CCCC2)c1,·,-17,i,i,-13*,i,58%*,i,i
O=C(O)c1ccc(Cl)c(S(=O)(=O)N(Cc2ccccc2)c2ccc(Cl)cc2)c1,·,-16,i,i,i,i,i,i,i
CCn1cc(/C=N\NC(=O)c2ccc3c(c2)c(C)c(C)n3Cc2ccccc2)c(C)n1,1.1,-3,i,i,-19*,i,68%*,i,27%*
COc1cc2ncc(C(=O)c3ccccc3)c(N3CCN(Cc4ccccc4)CC3)c2cc1OC,-0.47,-16,i,i,i,i,·,·,·
CC(C)Oc1ccc(C(=O)Nc2cccc(S(=O)(=O)N3CCCC3)c2)cc1,·,·,i,·,·,·,·,·,·
COc1cc(NC(=O)c2ccccc2)c(OC)cc1NC(=O)CN1CCOCC1,-0.57,-13,i,i,i,i,·,·,·
O=C(C1CCCC1)N1CCN(S(=O)(=O)c2cccc(Cl)c2Cl)CC1,·,-6,i,i,i,i,·,·,·
CCOc1ccc2[nH]c(=O)c(CN(CCc3ccccc3)C(=O)N3CCCC3)cc2c1,0.24,-11,i,i,i,i,i,i,i
COC(=O)c1ccc(C(C(=O)NC2CCCCC2)N(Cc2ccc(F)cc2)C(=O)Cc2cccs2)cc1 (centres undefined),-0.84,-3,i,i,-11*,i,i,i,31%*
CCCNC(=O)C(Cc1ccc(Br)cc1)NC(=O)c1ccc(C#N)cc1 (centres undefined),·,·,i,·,·,·,·,·,·
COCCn1c(SCC(=O)NCCCN2CCCC2=O)nc2sc3c(c2c1=O)CCCC3,·,·,i,·,·,·,·,·,·
CN(C)CCCn1c(-c2ccccc2)nc(=S)c2c1CCCC2,0.75,-11,i,i,i,i,·,·,·
COc1cccc(NC(=O)CN(C)C(=O)/C=C/c2ccc3ccccc3n2)c1,·,-6,i,i,i,i,·,·,·
COc1ccccc1CNC(=O)c1cc(-c2ccccc2)nn1CC1CC(c2cccc([N+](=O)[O-])c2)=NO1 (centres undefined),·,-8,i,i,-8.7*,i,44%*,i,30%*
CC(=O)c1cn(S(=O)(=O)c2ccccc2)c2ccccc12,-0.59,-1,i,i,i,i,·,·,·

# Screens deposited in PubChem by several laboratories.
